This is an account of results in PubChem BioAssay.

Activity calls are given as the source filed them.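 How the source made its calls, unless noted: active means viability at or below 30% in both replicate assays; inconclusive means viability at or below 30% in just one of the two assays; inactive means the rest.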

The term viability denotes a read-out of living cells in per cent, often relative to untreated cells. As a reminder, the inhibition is the drop in the measured response relative to a control, in per cent.

Test [1] can be described thus: Her2 expression decrease, cell viability multiplex – SKBR3 breast tumor cells, AlphaScreen, ATP viability, primary screen (AID 461;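 active means Her2 level under about 52% in both replicate screens, with viability over 70% of control, limit read from the data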;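 on Her2 level: lower value means less Her2 protein in the cells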;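 on viability: percent of carrier control wells set as 100% viability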). The following applies: SKBR3 Her2 protein level, 18-24 h, measured here: SKBR3 viability, ATP luminescence, at 10 µM.
For test [2], the target named is Receptor tyrosine-protein kinase erbB-2 (Homo sapiens) (UniProt P04626). Described as above. The conditions noted are these: 18-24 h, at 10 µM, stronger effect = lower value.
Chain of Receptor tyrosine-protein kinase erbB-2 (Homo sapiens) (P04626 whole entry, looked up): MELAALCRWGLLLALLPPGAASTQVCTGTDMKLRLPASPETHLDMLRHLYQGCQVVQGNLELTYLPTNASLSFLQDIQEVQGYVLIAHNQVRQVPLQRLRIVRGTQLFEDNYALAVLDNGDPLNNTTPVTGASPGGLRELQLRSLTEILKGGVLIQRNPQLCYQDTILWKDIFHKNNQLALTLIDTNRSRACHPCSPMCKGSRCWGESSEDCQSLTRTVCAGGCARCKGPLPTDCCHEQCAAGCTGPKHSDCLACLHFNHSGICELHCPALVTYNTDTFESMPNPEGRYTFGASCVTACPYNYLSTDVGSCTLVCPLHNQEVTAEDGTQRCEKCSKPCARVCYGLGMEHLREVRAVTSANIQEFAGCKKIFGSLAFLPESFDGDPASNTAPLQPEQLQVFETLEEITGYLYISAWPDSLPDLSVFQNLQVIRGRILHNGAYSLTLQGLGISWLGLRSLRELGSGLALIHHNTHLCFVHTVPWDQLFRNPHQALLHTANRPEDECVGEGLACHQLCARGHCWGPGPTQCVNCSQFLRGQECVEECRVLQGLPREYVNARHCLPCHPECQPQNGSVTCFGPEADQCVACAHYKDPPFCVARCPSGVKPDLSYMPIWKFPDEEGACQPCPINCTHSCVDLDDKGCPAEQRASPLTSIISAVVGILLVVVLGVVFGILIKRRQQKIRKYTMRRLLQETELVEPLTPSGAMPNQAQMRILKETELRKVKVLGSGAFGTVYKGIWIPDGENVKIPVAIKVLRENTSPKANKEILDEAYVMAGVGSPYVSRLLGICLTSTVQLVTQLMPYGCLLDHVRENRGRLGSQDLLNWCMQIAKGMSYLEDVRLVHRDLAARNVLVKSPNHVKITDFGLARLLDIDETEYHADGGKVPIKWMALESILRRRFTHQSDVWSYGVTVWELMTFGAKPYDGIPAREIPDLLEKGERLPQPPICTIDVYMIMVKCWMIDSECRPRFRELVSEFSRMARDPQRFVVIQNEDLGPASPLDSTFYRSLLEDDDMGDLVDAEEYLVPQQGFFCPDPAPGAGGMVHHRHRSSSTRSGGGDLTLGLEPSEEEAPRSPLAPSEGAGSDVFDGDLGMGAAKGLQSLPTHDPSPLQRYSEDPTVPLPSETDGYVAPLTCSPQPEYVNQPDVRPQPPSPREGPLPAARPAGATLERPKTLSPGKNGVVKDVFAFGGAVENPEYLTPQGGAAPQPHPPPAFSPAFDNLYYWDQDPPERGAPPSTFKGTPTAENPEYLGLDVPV
A short description of test [3]: reduced viability of SK-BR-3 breast cancer cells – cell-based, 24 h, human, pilot screen (AID 572;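 active means viability at or below 10% of carrier control in both of two separate runs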;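 further: compound exposure lasted between 18 and 24 h rather than exactly 24 h; 100% = carrier-treated control wells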). The conditions noted are these: SK-BR-3 viability, CellTiter-Glo luminescence, at 10 µM, stronger effect = lower value. In general terms: ATP-based viability assays read luminescence as a measure of living cells.
The nature of test [4]: HUVEC growth inhibition – cell-based, human, primary screen (AID 575).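 Further: 100% = median of untreated cell wells with 0.1% DMSO on each plate.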 The conditions noted are these: HUVEC proliferation, CellTiter-Glo luminescence, 72 h; at 10 µM; stronger effect = lower value. An outline of the steps: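 Test system – primary HUVEC, no more than 12 passages · Dosing – one dose, 10 µM final, 0.1% DMSO · Times – 72 h treatment at 37 °C · Measured by – ATP-based CellTiter-Glo luminescent read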

Test [5] is described as follows: H69AR cell proliferation blockers – human, duplicate replicates, primary screen (AID 580;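 active means viability at or under a set limit in both replicates, limit being median viability minus 3 SD, cut at about 48% in these data, passing the limit was not always enough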;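 further: 100% = mean luminescence of untreated wells and 0% = no signal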). The following applies: H69AR lung tumor cells viability, ATP luminescence, 72 h; at 10 µM; stronger effect = lower value.
Test [6] is described as follows: MRP1 drug-resistance reversers in H69AR cells – cell-based, doxorubicin co-treatment, pilot screen (AID 601;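 active means viability loss from added drug above about 55%, and viability with drug at most 40%, in both replicates, limit read from the data, passing the limit was not always enough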). The following applies: CellTiter-Glo, 72 h, at 10 µM; for differential viability (reversal): stronger effect = higher value.
The nature of test [7]: yeast transport mutant growth inhibition pilot in 384-well plates, post-Golgi transport modulator project (AID 636; in the data active means inhibition above about 31%). The conditions noted are these: absorbance 615 nm, about 18 h, stronger effect = higher value.
A short description of test [8]: growth suppression of yeast trafficking mutant, preliminary HTS, modulators of trafficking downstream of Golgi apparatus project, 1536-format plate, OD 615 nm (AID 637; in the data active means inhibition above about 30%). The following applies: yeast transport mutant growth, absorbance 615 nm, 18 h; stronger effect = higher value.
[9] abbreviates: H69AR cells + 2 uM doxorubicin, measured here: viability with 2 uM doxorubicin, stronger effect = lower value.
Setting [10] is: H69AR cells, compound alone cytotoxicity.

On to `COC(C)(C)c1cc(C(C)(C)C)nc(N)n1`, for which the viability in test [1] was 107%; in test [3], 107% (inactive); in test [4], 86.2% (inactive); in test [5], 89.9% (inactive); in test [6] (setting [9]), 91.2%; in test [6] (setting [10]), 89.9%. In addition, the Her2 level in test [2] is 109% (inactive). For the same compound, the differential viability (reversal) in test [6] (H69AR cells + 2 uM doxorubicin) was -1.34% (inactive). For the same compound, the inhibition in test [7] is -2.08% (inactive); in test [8], -4.75% (inactive).

Turning to `COc1cc(NC2=CC(=O)CC(C)(C)C2)cc(OC)c1`, the viability in test [1] was 77%; in test [3], 77% (inactive); in test [4], 85.5% (inactive); in test [5], 96.8% (inactive); in test [6] (setting [9]) it was 90.6%; in test [6] (setting [10]) it was 96.8%. Besides, the Her2 level in test [2] was 133% (inactive). The differential viability (reversal) in test [6] (H69AR cells + 2 uM doxorubicin) was 6.11% (inactive). The inhibition is 0.26% (inactive) in test [7] and -7.17% (inactive) in test [8].

On to `COc1cccc(NC(=O)CSc2nnc(-c3cccs3)n2C)c1`, for which the viability in test [1] is 98%; in test [3], 98% (inactive); in test [4], 116% (inactive); in test [5], 97.5% (inactive); in test [6] (setting [9]), 85.3%; in test [6] (setting [10]), 97.5%. The Her2 level in test [2] was 78.5% (inactive). Moreover, the differential viability (reversal) in test [6] (H69AR cells + 2 uM doxorubicin) was 12.2% (inactive). Moreover, the results for the inhibition in test [7] and in test [8] were -6.08% (inactive) and -1.67% (inactive), respectively.

For `CCNC(=O)N(C)c1nncnc1C(=O)NC`, the viability in test [1] was 85%; in test [3] it was 85% (inactive); in test [4] it was 89.8% (inactive); in test [5] it was 95.8% (inactive); in test [6] (setting [9]), 89.6%; in test [6] (setting [10]), 95.8%. In addition, the Her2 level in test [2] was 88% (inactive). Moreover, in test [6] (H69AR cells + 2 uM doxorubicin), the differential viability (reversal) is 6.2% (inactive). In addition, the values for the inhibition in test [7] and in test [8] were -3.6% (inactive) and 5.57% (inactive), respectively.

With `O=S(=O)(NCC1CCCO1)c1cccc(C(F)(F)F)c1` (stereo not given), the viability in test [1] was 97%; in test [3] it was 97% (inactive); in test [4], 95.1% (inactive); in test [5], 95.1% (inactive); in test [6] (setting [9]) it was 88.4%; in test [6] (setting [10]) it was 95.1%. Also, in test [2], the Her2 level was 93.5% (inactive). For the same compound, the differential viability (reversal) in test [6] (H69AR cells + 2 uM doxorubicin) is 6.7% (inactive). The inhibition in test [7] is -0.66% (inactive); in test [8] it was -5.64% (inactive).

As for `Cc1nc(NS(=O)(=O)c2ccccc2)sc1NC(=O)OC(C)C`, the viability in test [1] was 97%; in test [3] it was 97% (inactive); in test [4], 90.3% (inactive); in test [5], 99.9% (inactive); in test [6] (setting [9]), 98.7%; in test [6] (setting [10]), 99.9%. Further, the Her2 level in test [2] was 106% (inactive). For the same compound, the differential viability (reversal) in test [6] (H69AR cells + 2 uM doxorubicin) is 1.17% (inactive). Further, the inhibition in test [7] is -3.29% (inactive); in test [8], -12.5% (inactive).

`CCCCCCOC(=O)C(C#N)c1nc2ccccc2nc1N1CCCCC1` (stereo not given): the viability was 94% in test [1]; 94% (inactive) in test [3]; 63.8% (inactive) in test [4]; 89.1% (inactive) in test [5]; 101% in test [6] (setting [9]); 89.1% in test [6] (setting [10]). Further, the Her2 level in test [2] was 88% (inactive). In addition, the differential viability (reversal) in test [6] (H69AR cells + 2 uM doxorubicin) is -11.9% (inactive). Also, the inhibition in test [7] is -2.47% (inactive); in test [8], -2.33% (inactive).

As for `Cc1ccc(-c2cc(C(=O)NCCN3CCOCC3)no2)cc1`, the viability in test [1] is 86.5%; in test [3], 86.5% (inactive); in test [4], 95.3% (inactive); in test [5] it was 99.8% (inactive); in test [6] (setting [9]), 87%; in test [6] (setting [10]), 99.8%. For the same compound, the Her2 level in test [2] is 120% (inactive). Further, the differential viability (reversal) in test [6] (H69AR cells + 2 uM doxorubicin) was 12.7% (inactive). In addition, the inhibition in test [7] is 3.07% (inactive); in test [8], -6.83% (inactive).

On to `FC(F)Oc1ccc(-c2csc(Cc3nnc4n3CCCCC4)n2)cc1`, for which the viability was 78% in test [1]; 78% (inactive) in test [3]; 110% (inactive) in test [4]; 97.2% (inactive) in test [5]; 91.5% in test [6] (setting [9]); 97.2% in test [6] (setting [10]). For the same compound, in test [2], the Her2 level was 102% (inactive). Further, the differential viability (reversal) in test [6] (H69AR cells + 2 uM doxorubicin) is 5.74% (inactive). Also, the inhibition in test [7] is -7.26% (inactive); in test [8], -9.05% (inactive).

With `COc1ccc(CNc2ccc(C(=O)O)cc2)cc1`, the viability in test [1] was 102%; in test [3], 102% (inactive); in test [4], 93% (inactive); in test [5], 91.7% (inactive); in test [6] (setting [9]), 86.8%; in test [6] (setting [10]), 91.7%. In test [2], the Her2 level is 87% (inactive). Further, the differential viability (reversal) in test [6] (H69AR cells + 2 uM doxorubicin) is 4.9% (inactive). The inhibition in test [7] is -3.87% (inactive); in test [8] it was 8.55% (inactive).

As to `COc1cccc(N2CCN(CC(=O)Nc3nnc(-c4ccccc4)s3)CC2)c1`, the viability in test [1] is 86%; in test [3], 86% (inactive); in test [4], 54.7% (inactive); in test [5] it was 83.5% (inactive); in test [6] (setting [9]), 103%; in test [6] (setting [10]), 83.5%. Also, in test [2], the Her2 level is 86% (inactive). In test [6] (H69AR cells + 2 uM doxorubicin), the differential viability (reversal) was -19.7% (inactive). Also, the inhibition in test [7] was -3.12% (inactive); in test [8], -1.64% (inactive).

As to `CN1CCN(/C=N/c2sc3c(c2C#N)CCCCC3)CC1`, the viability was 97% in test [1]; 97% (inactive) in test [3]; 75.9% (inactive) in test [4]; 84.2% (inactive) in test [5]; 78.1% in test [6] (setting [9]); 84.2% in test [6] (setting [10]). Moreover, the Her2 level in test [2] is 96.5% (inactive). Further, the differential viability (reversal) in test [6] (H69AR cells + 2 uM doxorubicin) was 6.14% (inactive). Also, the inhibition is 0.67% (inactive) in test [7] and -9.52% (inactive) in test [8].

As for `COC(=O)C(NC(C)=O)(Nc1ccccn1)C(F)(F)F` (stereo not given), the viability in test [1] is 98%; in test [3] it was 98% (inactive); in test [4], 105% (inactive); in test [5] it was 89% (inactive); in test [6] (setting [9]) it was 94.4%; in test [6] (setting [10]), 89%. In addition, the Her2 level in test [2] was 78% (inactive). In addition, in test [6] (H69AR cells + 2 uM doxorubicin), the differential viability (reversal) is -5.41% (inactive). Besides, the inhibition is -1.97% (inactive) in test [7] and -7.64% (inactive) in test [8].

With `CCC(C)(C)n1nnnc1C(c1ccc(OC)c(OC)c1)N1CCN(c2ccc(F)cc2)CC1` (stereo not given), the viability in test [1] was 80%; in test [3], 80% (inactive); in test [4], 89.2% (inactive); in test [5], 85.8% (inactive); in test [6] (setting [9]), 54.5%; in test [6] (setting [10]), 85.8%. Besides, in test [2], the Her2 level was 93.5% (inactive). The differential viability (reversal) in test [6] (H69AR cells + 2 uM doxorubicin) was 31.3% (inactive). Moreover, the figures for the inhibition in test [7] and in test [8] were -1.95% (inactive) and 2% (inactive), respectively.

With `O=C(Nc1ccccc1N1CCOCC1)c1ccc2ccccc2n1`, the viability is 90% in test [1]; 90% (inactive) in test [3]; 67.4% (inactive) in test [4]; 79.4% (inactive) in test [5]; 91.9% in test [6] (setting [9]); 79.4% in test [6] (setting [10]). Also, the Her2 level in test [2] was 83.5% (inactive). The differential viability (reversal) in test [6] (H69AR cells + 2 uM doxorubicin) is -12.4% (inactive). In addition, the inhibition was -4.74% (inactive) in test [7] and -2% (inactive) in test [8].

In the case of `O=C(COc1ccccc1Cl)NCc1ccco1`, the viability is 89.5% in test [1]; 89.5% (inactive) in test [3]; 103% (inactive) in test [4]; 107% (inactive) in test [5]; 91.6% in test [6] (setting [9]); 107% in test [6] (setting [10]). Moreover, the Her2 level in test [2] is 78.5% (inactive). The differential viability (reversal) in test [6] (H69AR cells + 2 uM doxorubicin) is 15.4% (inactive). Moreover, the inhibition was -0.81% (inactive) in test [7] and -3.93% (inactive) in test [8].
